Data reported in ChEMBL document CHEMBL2057149 (J Med Chem, 2012).
Calls of active or inactive are those of the source. The calls are words filed in the database; no cut-off is given here.

Columns and labels:
Heparanase = biological target: T1, Heparanase (Homo sapiens, UniProt Q9Y251); assay: Inhibition of human recombinant heparanase after 2 to 24 hrs by WST1 dye based fondaparinux assay
T1 sequence (Q9Y251 whole entry): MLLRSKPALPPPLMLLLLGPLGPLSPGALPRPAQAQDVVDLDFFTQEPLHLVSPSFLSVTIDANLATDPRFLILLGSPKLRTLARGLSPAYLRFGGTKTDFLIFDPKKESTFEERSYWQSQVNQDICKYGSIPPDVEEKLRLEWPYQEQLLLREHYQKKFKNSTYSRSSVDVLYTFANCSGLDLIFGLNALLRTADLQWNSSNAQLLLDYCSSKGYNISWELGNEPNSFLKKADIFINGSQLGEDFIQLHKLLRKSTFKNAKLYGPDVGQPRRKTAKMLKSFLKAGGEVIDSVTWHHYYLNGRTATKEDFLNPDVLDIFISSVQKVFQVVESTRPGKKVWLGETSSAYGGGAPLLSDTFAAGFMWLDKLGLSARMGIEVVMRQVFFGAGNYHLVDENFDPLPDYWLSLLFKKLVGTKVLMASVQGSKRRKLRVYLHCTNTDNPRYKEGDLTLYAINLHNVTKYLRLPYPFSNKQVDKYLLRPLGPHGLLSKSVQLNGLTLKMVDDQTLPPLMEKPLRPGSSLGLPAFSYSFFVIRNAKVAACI

Plasma [1] = assay: Anticoagulant activity in pooled human plasma assessed as activated partial thromboplastin time at 0.1 mg/ml; format: ADME, cell-free
Method in brief: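 APTT of pooled normal human plasma measured with compound at 0–100 μg/mL in PBS on a ball coagulameter, using unfractionated heparin as the reference. Normal range 26–36 s; coefficient of variation 2% at 36 s and 5–7% at 90 s or above. Values are the mean of two determinations.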

[2] = biological target: Fibroblast growth factor 2 (Homo sapiens, UniProt P09038); assay: Binding affinity to FGF-2 by surface plasmon resonance assay
Chain of Fibroblast growth factor 2 (P09038 143-288 limits assumed): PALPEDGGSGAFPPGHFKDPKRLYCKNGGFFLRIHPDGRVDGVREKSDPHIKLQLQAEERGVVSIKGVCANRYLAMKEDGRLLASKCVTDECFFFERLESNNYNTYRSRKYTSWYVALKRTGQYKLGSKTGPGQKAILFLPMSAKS
Method in brief: (§1)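 Solution-affinity SPR on heparin-coated CM4 chips. FGF-1 measured in HBS-EP (10 mM HEPES pH 7.4, 150 mM NaCl, 3.0 mM EDTA, 0.005% polysorbate 20); FGF-2 measured in HBS-EP with 300 mM NaCl. Kd is the average of at least duplicate measurements ± SD.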

Plasma [3] = assay: Anticoagulant activity in pooled human plasma assessed as prolongation of the recalcification time at 0.1 mg/ml by Heptest assay; format: ADME, cell-free
Method in brief: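 Heptest clotting time in pooled normal human plasma; normal range 13–20 s. Values are the mean of two determinations.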

HUVEC [4] = assay: Antiangiogenic activity in FGF1-stimulated HUVEC cells after 72 hrs by CellTiter assay; format: functional, cell-based; conditions: Homo sapiens
HUVEC [5] = assay: Antiangiogenic activity in FGF2-stimulated HUVEC cells after 72 hrs by CellTiter assay; format: functional, cell-based; conditions: Homo sapiens
HUVEC [6] = assay: Antiangiogenic activity in VEGF-stimulated HUVEC cells after 72 hrs by CellTiter assay; format: functional, cell-based; conditions: Homo sapiens
[7] = biological target: Fibroblast growth factor 1 (Homo sapiens, UniProt P05230); assay: Binding affinity to FGF-1 by surface plasmon resonance assay; method in brief: as §1
Chain of Fibroblast growth factor 1 (P05230 whole entry): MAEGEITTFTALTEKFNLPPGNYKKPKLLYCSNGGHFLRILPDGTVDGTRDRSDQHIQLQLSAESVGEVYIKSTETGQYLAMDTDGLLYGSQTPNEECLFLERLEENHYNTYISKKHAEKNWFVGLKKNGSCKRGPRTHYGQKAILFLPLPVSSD

[8] = biological target: Vascular endothelial growth factor A (Homo sapiens) (UniProt P15692); assay: Binding affinity to VEGF by surface plasmon resonance assay
HMVEC [9] = assay: Antiangiogenic activity in FGF2-stimulated HMVEC cells after 72 hrs by CellTiter assay; format: functional, cell-based; conditions: Homo sapiens
HMVEC [10] = assay: Antiangiogenic activity in VEGF-stimulated HMVEC cells after 72 hrs by CellTiter assay; format: functional, cell-based; conditions: Homo sapiens
HMVEC [11] = assay: Antiangiogenic activity in FGF1-stimulated HMVEC cells after 72 hrs by CellTiter assay; format: functional, cell-based; conditions: Homo sapiens
HUVEC [12] = assay: Antiangiogenic activity in HUVEC cells assessed as inhibition of tube formation at 10 uM after 18 hrs by matrigel assay; format: functional; conditions: Homo sapiens
Method in brief: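 HUVECs (passage 4 or 5, 70–80% confluent) suspended at 4 × 10⁵/mL in EGM2 with all supplements except heparin, mixed 1:1 with compound (final 10, 50 or 100 μM) in triplicate. Plated on growth factor-reduced Matrigel for 18 h. Branching nodes joining ≥3 tubules counted manually by phase-contrast microscopy. Reported as % inhibition versus untreated cells.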

Structure (SMILES)	Ki (Heparanase) [nM]	APTT (Plasma [1]) [s]	Kd [2] [nM]	Time (Plasma [3]) [s]	IC50 (HUVEC [4]) [nM]	IC50 (HUVEC [5]) [nM]	IC50 (HUVEC [6]) [nM]	Kd [7] [nM]	Kd [8] [nM]	Activity (HMVEC [9])	Activity (HMVEC [10])	Activity (HMVEC [11])	inhibition at 10 µM (HUVEC [12]) [%]
CC(C)CCC[C@@H](C)[C@H]1CC[C@H]2[C@@H]3CC[C@H]4C[C@@H](OCc5cn([C@@H]6O[C@H](COS(=O)(=O)[O-])[C@@H](O[C@H]7O[C@H](COS(=O)(=O)[O-])[C@@H](O[C@H]8O[C@H](COS(=O)(=O)[O-])[C@@H](OS(=O)(=O)[O-])[C@H](OS(=O)(=O)[O-])[C@H]8OS(=O)(=O)[O-])[C@H](OS(=O)(=O)[O-])[C@H]7OS(=O)(=O)[O-])[C@H](OS(=O)(=O)[O-])[C@H]6OS(=O)(=O)[O-])nn5)CC[C@]4(C)[C@H]3CC[C@]12C.[Na+].[Na+].[Na+].[Na+].[Na+].[Na+].[Na+].[Na+].[Na+].[Na+]	16	61.2	610	30.2	2100	1200	1800	50	790	Active	Active	Active	
CC(C)CCC[C@@H](C)[C@H]1CC[C@H]2[C@@H]3CC[C@H]4C[C@@H](OCc5cn(CCCO[C@H]6O[C@H](COS(=O)(=O)[O-])[C@@H](OS(=O)(=O)[O-])[C@H](OS(=O)(=O)[O-])[C@@H]6O[C@H]6O[C@H](COS(=O)(=O)[O-])[C@@H](OS(=O)(=O)[O-])[C@H](O[C@H]7O[C@H](COS(=O)(=O)[O-])[C@@H](OS(=O)(=O)[O-])[C@H](OS(=O)(=O)[O-])[C@@H]7OS(=O)(=O)[O-])[C@@H]6OS(=O)(=O)[O-])nn5)CC[C@]4(C)[C@H]3CC[C@]12C.[Na+].[Na+].[Na+].[Na+].[Na+].[Na+].[Na+].[Na+].[Na+].[Na+]	8.5	73.3	480	33.1	3800	1700	2100	22.6	460	Active	Active	Active	
CC(C)CCC[C@@H](C)[C@H]1CC[C@H]2[C@@H]3CC[C@H]4C[C@@H](O[C@H]5O[C@H](COS(=O)(=O)[O-])[C@@H](OS(=O)(=O)[O-])[C@H](O[C@H]6O[C@H](COS(=O)(=O)[O-])[C@@H](OS(=O)(=O)[O-])[C@H](O[C@H]7O[C@H](COS(=O)(=O)[O-])[C@@H](OS(=O)(=O)[O-])[C@H](OS(=O)(=O)[O-])[C@@H]7OS(=O)(=O)[O-])[C@@H]6OS(=O)(=O)[O-])[C@@H]5OS(=O)(=O)[O-])CC[C@]4(C)[C@H]3CC[C@]12C.[Na+].[Na+].[Na+].[Na+].[Na+].[Na+].[Na+].[Na+].[Na+].[Na+]	10.5	58.5	490	24.2	2500	1800	1700	16	90	Active	Active	Active	
CC(=O)O[C@H]1C[C@H]2[C@@H](CC[C@H]3C[C@@H](OS(=O)(=O)[O-])CC[C@@]32C)[C@@H]2CC[C@H]([C@H](C)CCC(=O)N[C@@H]3O[C@H](COS(=O)(=O)[O-])[C@@H](O[C@H]4O[C@H](COS(=O)(=O)[O-])[C@@H](O[C@H]5O[C@H](COS(=O)(=O)[O-])[C@@H](O[C@H]6O[C@H](COS(=O)(=O)[O-])[C@@H](OS(=O)(=O)[O-])[C@H](OS(=O)(=O)[O-])[C@H]6OS(=O)(=O)[O-])[C@H](OS(=O)(=O)[O-])[C@H]5OS(=O)(=O)[O-])[C@H](OS(=O)(=O)[O-])[C@H]4OS(=O)(=O)[O-])[C@H](OS(=O)(=O)[O-])[C@H]3OS(=O)(=O)[O-])[C@@]12C.[Na+].[Na+].[Na+].[Na+].[Na+].[Na+].[Na+].[Na+].[Na+].[Na+].[Na+].[Na+].[Na+].[Na+]	20	41	50	26.8	> 50000	> 50000	> 50000	1.25	7.95	Active	Active	Active	
CC(C)CCC[C@@H](C)[C@H]1CC[C@H]2[C@@H]3CC[C@H]4C[C@@H](OCc5cn(CCCO[C@H]6O[C@H](COS(=O)(=O)[O-])[C@@H](OS(=O)(=O)[O-])[C@H](O[C@H]7O[C@H](COS(=O)(=O)[O-])[C@@H](OS(=O)(=O)[O-])[C@H](O[C@H]8O[C@H](COS(=O)(=O)[O-])[C@@H](OS(=O)(=O)[O-])[C@H](OS(=O)(=O)[O-])[C@@H]8OS(=O)(=O)[O-])[C@@H]7OS(=O)(=O)[O-])[C@@H]6OS(=O)(=O)[O-])nn5)CC[C@]4(C)[C@H]3CC[C@]12C.[Na+].[Na+].[Na+].[Na+].[Na+].[Na+].[Na+].[Na+].[Na+].[Na+]	8.4	71.4	474	26.4	2610	1200	1400	14.3	260	Active	Active	Active	
CCCCCCCCCCCCCCCCCC(=O)NCCCO[C@H]1O[C@H](COS(=O)(=O)[O-])[C@@H](OS(=O)(=O)[O-])[C@H](OS(=O)(=O)[O-])[C@@H]1O[C@H]1O[C@H](COS(=O)(=O)[O-])[C@@H](OS(=O)(=O)[O-])[C@H](O[C@H]2O[C@H](COS(=O)(=O)[O-])[C@@H](OS(=O)(=O)[O-])[C@H](O[C@H]3O[C@H](COS(=O)(=O)[O-])[C@@H](OS(=O)(=O)[O-])[C@H](OS(=O)(=O)[O-])[C@@H]3OS(=O)(=O)[O-])[C@@H]2OS(=O)(=O)[O-])[C@@H]1OS(=O)(=O)[O-].[Na+].[Na+].[Na+].[Na+].[Na+].[Na+].[Na+].[Na+].[Na+].[Na+].[Na+].[Na+].[Na+]	6	68.1	108	24.5	1540	700	600	0.44	40	Active	Active	Active	> 80
CCCCCCCCCCCCCCCCCC(=O)NCCCO[C@@H]1O[C@H](COS(=O)(=O)[O-])[C@@H](O[C@H]2O[C@H](COS(=O)(=O)[O-])[C@@H](O[C@H]3O[C@H](COS(=O)(=O)[O-])[C@@H](O[C@H]4O[C@H](COS(=O)(=O)[O-])[C@@H](OS(=O)(=O)[O-])[C@H](OS(=O)(=O)[O-])[C@H]4OS(=O)(=O)[O-])[C@H](OS(=O)(=O)[O-])[C@H]3OS(=O)(=O)[O-])[C@H](OS(=O)(=O)[O-])[C@H]2OS(=O)(=O)[O-])[C@H](OS(=O)(=O)[O-])[C@H]1OS(=O)(=O)[O-].[Na+].[Na+].[Na+].[Na+].[Na+].[Na+].[Na+].[Na+].[Na+].[Na+].[Na+].[Na+].[Na+]		65.8		32.2		800			14	Active	Active	Active	> 80
CC(C)CCC[C@@H](C)[C@H]1CC[C@H]2[C@@H]3CC[C@H]4C[C@@H](OCc5cn([C@@H]6O[C@H](COS(=O)(=O)[O-])[C@@H](O[C@@H]7O[C@H](COS(=O)(=O)[O-])[C@H](OS(=O)(=O)[O-])[C@H](OS(=O)(=O)[O-])[C@H]7OS(=O)(=O)[O-])[C@H](OS(=O)(=O)[O-])[C@H]6OS(=O)(=O)[O-])nn5)CC[C@]4(C)[C@H]3CC[C@]12C.[Na+].[Na+].[Na+].[Na+].[Na+].[Na+].[Na+]	30	39.6	1800	25.3	2700	2430	2620	610	1600	Active	Active	Active	
